Laboratory results reported in ChEMBL document CHEMBL4602632, “Synthesis and anti-Mycobacterium tuberculosis activity of imide-β-carboline and carbomethoxy-β-carboline derivatives” (Eur J Med Chem, 2020).
Converted amounts (≈) assume the structure as drawn.

Assays:
[1] = test system: Mycobacterium tuberculosis; assay: Antimycobacterial activity against Mycobacterium tuberculosis H37Rv assessed as reduction in bacterial growth incubated for 7 days by resazurin dye based assay; type: functional; details: 168 h
Summary of the method: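 REMA broth microdilution: DMSO stocks diluted in 7H9-OADC, standardized inoculum added, final 0.98 to 250 μg/mL; 7 days at 35 °C in normal atmosphere, then 0.01% resazurin and a further 24 h at 35 °C. Read visually. MIC is the lowest concentration preventing the blue-to-pink change. Three independent assays on different days; isoniazid reference, medium, sterility and growth ±2.5% DMSO controls.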

[2] = Selectivity index, ratio of CC50 for African green monkey Vero cells to MIC for Mycobacterium tuberculosis 71A; type: toxicity
[3] = Selectivity index, ratio of CC50 for African green monkey Vero cells to MIC for Mycobacterium tuberculosis 19; type: toxicity
[4] = Selectivity index, ratio of CC50 for African green monkey Vero cells to MIC for Mycobacterium tuberculosis 3614; type: toxicity
[5] = Selectivity index, ratio of CC50 for African green monkey Vero cells to MIC for Mycobacterium tuberculosis BRF57; type: toxicity
[6] = Selectivity index, ratio of CC50 for African green monkey Vero cells to MIC for Mycobacterium tuberculosis BRF16; type: toxicity
[7] = Selectivity index, ratio of CC50 for African green monkey Vero cells to MIC for Mycobacterium tuberculosis 73A; type: toxicity
[8] = Cytotoxicity against African green monkey Vero cells assessed as reduction in cell viability incubated for 24 hrs by MTT assay; type: cell-based; details: chlorocebus sabaeus
Summary of the method: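 VERO (ATCC CCL81) cells grown in DMEM with 10% FBS at 37 °C, 5% CO₂. Seeded at 5 × 10⁴ cells/well for 24 h, then exposed to 1.95–1000 μg/mL in DMEM for 24 h. Washed with PBS, MTT (2 mg/mL in PBS) added for 4 h, dissolved in DMSO, A550 read. CC50 is the highest concentration leaving 50% of cells viable versus control. Three independent assays.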

[9] = Selectivity index, ratio of CC50 for African green monkey Vero cells to MIC for Mycobacterium tuberculosis BRF14; type: toxicity
[10] = Selectivity index, ratio of CC50 for African green monkey Vero cells to MIC for Mycobacterium tuberculosis BRF45; type: toxicity
[11] = Selectivity index, ratio of CC50 for African green monkey Vero cells to MIC for Mycobacterium tuberculosis H37Rv; type: toxicity
Summary of the method: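 Selectivity index computed as the CC50 from VERO MTT assay divided by the REMA MIC against H37Rv.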

[12] = Selectivity index, ratio of CC50 for African green monkey Vero cells to MIC for Mycobacterium tuberculosis 91; type: toxicity

COC(=O)c1cc2c([nH]c3ccccc32)c(-c2ccccc2)n1
MIC [1]: > 828 µM

COC(=O)c1cc2c([nH]c3ccccc32)c(-c2ccccc2Cl)n1
MIC [1]: > 744 µM

COC(=O)c1cc2c([nH]c3ccccc32)c(-c2ccc(OC)cc2)n1
MIC [1]: 579 µM (≈ 192 µg/mL)

COC(=O)c1cc2c([nH]c3ccccc32)c(-c2cccc([N+](=O)[O-])c2)n1
MIC [1]: 720 µM (≈ 250 µg/mL)

COC(=O)c1cc2c([nH]c3ccccc32)c(-c2ccc(N(C)C)cc2)n1
selectivity ratio [2]: < 1.74 | MIC [1]: 362 µM (≈ 125 µg/mL) | selectivity ratio [3]: 13.9 | selectivity ratio [4]: 13.5 | selectivity ratio [5]: 3.48 | selectivity ratio [6]: 3.48 | selectivity ratio [7]: 13.9 | CC50 at 24 h [8]: 435 µM | selectivity ratio [9]: 1.74 | selectivity ratio [10]: 13.9 | selectivity ratio [11]: 3.48 | selectivity ratio [12]: 6.96

O=C(NN1C(=O)CCC1=O)c1cc2c([nH]c3ccccc32)c(-c2ccc(F)cc2)n1
selectivity ratio [2]: 2.16 | MIC [1]: 311 µM (≈ 125 µg/mL) | selectivity ratio [3]: 4.32 | selectivity ratio [4]: 4.32 | selectivity ratio [5]: 2.16 | selectivity ratio [6]: 4.32 | selectivity ratio [7]: 8.64 | CC50 at 24 h [8]: 270 µM | selectivity ratio [9]: 4.32 | selectivity ratio [10]: 8.64 | selectivity ratio [11]: 2.16 | selectivity ratio [12]: 2.16

O=C(NN1C(=O)C=CC1=O)c1cc2c([nH]c3ccccc32)c(-c2ccccc2)n1
MIC [1]: 654 µM (≈ 250 µg/mL)

O=C(NN1C(=O)c2ccccc2C1=O)c1cc2c([nH]c3ccccc32)c(-c2ccccc2Cl)n1
MIC [1]: 536 µM (≈ 250 µg/mL)

O=C(NN1C(=O)c2ccccc2C1=O)c1cc2c([nH]c3ccccc32)c(-c2cccc([N+](=O)[O-])c2)n1
selectivity ratio [2]: < 2.6 | MIC [1]: 262 µM (≈ 125 µg/mL) | selectivity ratio [3]: 5.2 | selectivity ratio [4]: 5.2 | selectivity ratio [5]: < 2.6 | selectivity ratio [6]: 5.2 | selectivity ratio [7]: 5.2 | CC50 at 24 h [8]: 650 µM | selectivity ratio [9]: 2.6 | selectivity ratio [10]: 5.2 | selectivity ratio [11]: 5.2 | selectivity ratio [12]: < 2.6

COC(=O)c1cc2c([nH]c3ccccc32)c(-c2ccc(O)c(OC)c2)n1
MIC [1]: 718 µM (≈ 250 µg/mL)

O=C(NN1C(=O)C=CC1=O)c1cc2c([nH]c3ccccc32)c(-c2ccc(F)cc2)n1
MIC [1]: 625 µM (≈ 250 µg/mL)

COc1ccc(-c2nc(C(=O)NN3C(=O)CCC3=O)cc3c2[nH]c2ccccc23)cc1
MIC [1]: > 604 µM

CN(C)c1ccc(-c2nc(C(=O)NN3C(=O)c4ccccc4C3=O)cc3c2[nH]c2ccccc23)cc1
MIC [1]: > 526 µM

O=C(NN1C(=O)c2ccccc2C1=O)c1cc2c([nH]c3ccccc32)c(-c2ccccc2)n1
selectivity ratio [2]: 7.2 | MIC [1]: 289 µM (≈ 125 µg/mL) | selectivity ratio [3]: 14.4 | selectivity ratio [4]: 14.4 | selectivity ratio [5]: 7.2 | selectivity ratio [6]: 7.2 | selectivity ratio [7]: 14.4 | CC50 at 24 h [8]: 900 µM | selectivity ratio [9]: 7.2 | selectivity ratio [10]: 14.4 | selectivity ratio [11]: 7.2 | selectivity ratio [12]: 7.2

O=C(NN1C(=O)c2ccccc2C1=O)c1cc2c([nH]c3ccccc32)c(-c2ccc(F)cc2)n1
selectivity ratio [2]: 6.1 | MIC [1]: 278 µM (≈ 125 µg/mL) | selectivity ratio [3]: 12.2 | selectivity ratio [4]: 12.2 | selectivity ratio [5]: 6.1 | selectivity ratio [7]: 12.2 | CC50 at 24 h [8]: 762 µM | selectivity ratio [9]: 12.2 | selectivity ratio [10]: 12.2 | selectivity ratio [11]: 6.1 | selectivity ratio [12]: 6.1

COc1ccc(-c2nc(C(=O)NN3C(=O)c4ccccc4C3=O)cc3c2[nH]c2ccccc23)cc1
MIC [1]: > 541 µM

COc1cc(-c2nc(C(=O)NN3C(=O)c4ccccc4C3=O)cc3c2[nH]c2ccccc23)ccc1O
MIC [1]: 523 µM (≈ 250 µg/mL)

O=C(NN1C(=O)CCC1=O)c1cc2c([nH]c3ccccc32)c(-c2cccc([N+](=O)[O-])c2)n1
MIC [1]: > 583 µM

COC(=O)c1cc2c([nH]c3ccccc32)c(-c2ccc(F)cc2)n1
MIC [1]: > 781 µM

NNC(=O)c1ccncc1 [ISONIAZID]
MIC [1]: 0.06 µM (≈ 0.00823 µg/mL)
